Test results published in ChEMBL document CHEMBL4229380, “Arylureas derived from colchicine: Enhancement of colchicine oncogene downregulation activity” (Eur J Med Chem, 2018).

Legend:
HT-29 [1] = test: Antiproliferative activity against human HT-29 cells after 2 days by MTT assay; format: functional, cell-based; conditions: HT-29, 48 h
In short: (§1)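 Cells (5×10^3 per well) in DMEM with 10% FBS, glucose, glutamine and antibiotics were exposed to serial dilutions (stocks in DMSO) for 2 days at 37 °C, 5% CO2. MTT was added for 3 h, formazan was dissolved in DMSO and absorbance read at 490 nm. Viability was taken as % of untreated cells. IC50 was read graphically from three independent experiments.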

MCF7 = test: Antiproliferative activity against human MCF7 cells after 2 days by MTT assay; format: functional, cell-based; conditions: MCF7, 48 h; in short: as §1
HeLa = test: Antiproliferative activity against human HeLa cells after 2 days by MTT assay; format: functional, cell-based; conditions: 48 h; in short: as §1
HEK293 = test: Antiproliferative activity against human HEK293 cells after 2 days by MTT assay; format: cell-based; conditions: HEK293, 48 h; in short: as §1
HT-29 [2] = test: Induction of apoptosis in human HT-29 cells assessed as viable cells at 5 nM after 48 hrs by Annexin V-FITC staining-based flow cytometric analysis (reference value: 82 +/- 1%); format: functional; conditions: HT-29, 48 h, read-out: Activity
HT-29 [3] = test: Induction of apoptosis in human HT-29 cells assessed as apoptotic cells at 5 nM after 48 hrs by Annexin V-FITC staining-based flow cytometric analysis (reference value: 13 +/- 3%); format: functional
HT-29 [4] = test: Induction of apoptosis in human HT-29 cells assessed as necrotic cells at 5 nM after 48 hrs by Annexin V-FITC staining-based flow cytometric analysis (reference value: 2 +/- 6%); format: functional
HT-29 [5] = test: Effect on c-MYC gene expression in human HT-29 cells assessed as c-MYC level at 5 nM after 48 hrs by RT-qPCR analysis; format: functional
In short: (§2)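 HT-29 cells at 70–80% confluence were seeded at 1.5×10^5 per well and left 24 h, then treated 48 h, with DMSO as control. Total RNA was extracted and VEGF-A, c-Myc and hTERT were quantified by TaqMan qPCR, normalized to β-actin and to living cell number. Results are % expression versus control, at least three measurements.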

HT-29 [6] = test: Effect on hTERT gene expression in human HT-29 cells assessed as hTERT level at 5 nM after 48 hrs by RT-qPCR analysis; format: functional; in short: as §2
HT-29 [7] = test: Effect on VEGF gene expression in human HT-29 cells assessed as VEGF level at 5 nM after 48 hrs by RT-qPCR analysis; format: functional; in short: as §2
HT-29 [8] = test: Effect on c-MYC protein expression in human HT-29 cells assessed as c-MYC level at 5 nM after 48 hrs by ELISA; format: functional
In short: (§3)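 HT-29 cells (1.5×10^5 per well, 24 h pre-culture) were treated 48 h and washed in PBS. They were lysed in Tris pH 7.4 buffer with detergents, phosphatase inhibitors, PMSF and protease inhibitors. Lysates were adjusted to 200 µg/mL protein (Bradford) and total c-Myc or VEGFR-2 was measured by sandwich ELISA kit. Values are % of DMSO control, ≥3 measurements.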

HT-29 [9] = test: Effect on VEGFR2 protein expression in human HT-29 cells assessed as VEGFR2 level at 5 nM after 48 hrs by ELISA; format: functional; in short: as §3
HT-29 [10] = test: Effect on VEGF protein expression in human HT-29 cells assessed as secreted VEGF level in culture media at 5 nM after 48 hrs by ELISA
HT-29 [11] = test: Induction of apoptosis in human HT-29 cells assessed as viable cells at 25 nM after 48 hrs by Annexin V-FITC staining-based flow cytometric analysis (reference value: 82 +/- 1%); format: functional; conditions: HT-29, 48 h, read-out: Activity
HT-29 [12] = test: Induction of apoptosis in human HT-29 cells assessed as apoptotic cells at 25 nM after 48 hrs by Annexin V-FITC staining-based flow cytometric analysis (reference value: 13 +/- 3%); format: functional
HT-29 [13] = test: Induction of apoptosis in human HT-29 cells assessed as necrotic cells at 25 nM after 48 hrs by Annexin V-FITC staining-based flow cytometric analysis (reference value: 2 +/- 6%); format: functional
HT-29 [14] = test: Induction of apoptosis in human HT-29 cells assessed as viable cells at 15 nM after 48 hrs by Annexin V-FITC staining-based flow cytometric analysis (reference value: 82 +/- 1%); format: functional; conditions: HT-29, 48 h, read-out: Activity
HT-29 [15] = test: Induction of apoptosis in human HT-29 cells assessed as apoptotic cells at 15 nM after 48 hrs by Annexin V-FITC staining-based flow cytometric analysis (reference value: 13 +/- 3%); format: functional
HT-29 [16] = test: Induction of apoptosis in human HT-29 cells assessed as necrotic cells at 15 nM after 48 hrs by Annexin V-FITC staining-based flow cytometric analysis (reference value: 2 +/- 6%); format: functional
HT-29 [17] = test: Effect on c-MYC gene expression in human HT-29 cells assessed as c-MYC level at 15 nM after 48 hrs by RT-qPCR analysis; format: functional; in short: as §2
HT-29 [18] = test: Effect on hTERT gene expression in human HT-29 cells assessed as hTERT level at 15 nM after 48 hrs by RT-qPCR analysis; format: functional; in short: as §2
HT-29 [19] = test: Effect on VEGF gene expression in human HT-29 cells assessed as VEGF level at 15 nM after 48 hrs by RT-qPCR analysis; format: functional; in short: as §2
HT-29 [20] = test: Effect on c-MYC protein expression in human HT-29 cells assessed as c-MYC level at 15 nM after 48 hrs by ELISA; format: functional; in short: as §3
HT-29 [21] = test: Effect on VEGFR2 protein expression in human HT-29 cells assessed as VEGFR2 level at 15 nM after 48 hrs by ELISA; format: functional; in short: as §3
HT-29 [22] = test: Effect on VEGF protein expression in human HT-29 cells assessed as secreted VEGF level in culture media at 15 nM after 48 hrs by ELISA
HT-29 [23] = test: Induction of apoptosis in human HT-29 cells assessed as viable cells at 20 nM after 48 hrs by Annexin V-FITC staining-based flow cytometric analysis (reference value: 82 +/- 1%); format: functional; conditions: HT-29, 48 h, read-out: Activity
HT-29 [24] = test: Induction of apoptosis in human HT-29 cells assessed as apoptotic cells at 20 nM after 48 hrs by Annexin V-FITC staining-based flow cytometric analysis (reference value: 13 +/- 3%); format: functional
HT-29 [25] = test: Induction of apoptosis in human HT-29 cells assessed as necrotic cells at 20 nM after 48 hrs by Annexin V-FITC staining-based flow cytometric analysis (reference value: 2 +/- 6%); format: functional

IC50 (HT-29 [1]) [µM] | IC50 (MCF7) [µM] | IC50 (HeLa) [µM] | Compound | IC50 (HEK293) [µM] | other results
0.0111 | 0.017 | 0.016 | COc1cc2c(c(OC)c1OC)-c1ccc(OC)c(=O)cc1[C@@H](NC(=O)Nc1cccc3ccccc13)CC2 | 0.009 | 
0.005 | 0.01 | 0.01 | COc1cc2c(c(OC)c1OC)-c1ccc(OC)c(=O)cc1[C@@H](NC(=O)Nc1ccc(F)cc1)CC2 | 0.013 | viability at 0.005 µM (HT-29 [2]): 51%; Activity (HT-29 [3]): 47%; Activity (HT-29 [4]): 2%; Activity (HT-29 [5]): 52%; Activity (HT-29 [6]): 70%; Activity (HT-29 [7]): 59%; Activity (HT-29 [8]): 105%; Activity (HT-29 [9]): 63%; Activity (HT-29 [10]): 55%
0.031 | 0.024 | 0.042 | COc1cc2c(c(OC)c1OC)-c1ccc(OC)c(=O)cc1[C@@H](NC(=O)Nc1ccc(Cl)cc1Cl)CC2 | 0.032 | 
0.00175 | 0.0012 | 0.005 | COc1cc2c(c(OC)c1OC)-c1ccc(OC)c(=O)cc1[C@@H](NC(=O)Nc1ccc(F)cc1Cl)CC2 | 0.0017 | viability at 0.005 µM (HT-29 [2]): 46%; Activity (HT-29 [3]): 53%; Activity (HT-29 [4]): 1%; Activity (HT-29 [5]): 58%; Activity (HT-29 [6]): 80%; Activity (HT-29 [7]): 64%; Activity (HT-29 [8]): 104%; Activity (HT-29 [9]): 15%; Activity (HT-29 [10]): 67%
0.026 | 0.119 | 0.032 | COc1cc2c(c(OC)c1OC)-c1ccc(OC)c(=O)cc1[C@@H](NC(=O)Nc1ccccc1C)CC2 | 0.044 | viability at 0.025 µM (HT-29 [11]): 64%; Activity (HT-29 [12]): 34%; Activity (HT-29 [13]): 2%
0.011 | 0.011 | 0.01 | COc1cc2c(c(OC)c1OC)-c1ccc(OC)c(=O)cc1[C@@H](NC(=O)Nc1ccccc1C#N)CC2 | 0.011 | 
0.025 | 0.042 | 0.018 | COc1cc2c(c(OC)c1OC)-c1ccc(OC)c(=O)cc1[C@@H](NC(=O)Nc1c(F)cccc1F)CC2 | 0.046 | viability at 0.015 µM (HT-29 [14]): 87%; Activity (HT-29 [15]): 12%; Activity (HT-29 [16]): 1%; Activity (HT-29 [17]): 88%; Activity (HT-29 [18]): 36%; Activity (HT-29 [19]): 38%; Activity (HT-29 [20]): 42%; Activity (HT-29 [21]): 35%; Activity (HT-29 [22]): 11%
0.0038 | 0.0044 | 0.003 | COc1cc2c(c(OC)c1OC)-c1ccc(OC)c(=O)cc1[C@@H](NC(=O)Nc1ccccc1OC(F)(F)F)CC2 | 0.005 | 
0.13 | 0.24 | 0.242 | COc1cc2c(c(OC)c1OC)-c1ccc(OC)c(=O)cc1[C@@H](NC(=O)Nc1c(C)cccc1C)CC2 | 0.218 | 
0.004 | 0.013 | 0.0065 | COc1ccc(NC(=O)N[C@H]2CCc3cc(OC)c(OC)c(OC)c3-c3ccc(OC)c(=O)cc32)cc1 | 0.014 | viability at 0.005 µM (HT-29 [2]): 64%; Activity (HT-29 [3]): 35%; Activity (HT-29 [4]): 1%; Activity (HT-29 [5]): 55%; Activity (HT-29 [6]): 91%; Activity (HT-29 [7]): 70%; Activity (HT-29 [8]): 61%; Activity (HT-29 [9]): 95%; Activity (HT-29 [10]): 44%
0.19 | 0.2 | 0.22 | COc1cc2c(c(OC)c1OC)-c1ccc(OC)c(=O)cc1[C@@H](NC(=O)Nc1ccc(C(F)(F)F)cc1Cl)CC2 | 0.22 | 
0.0047 | 0.006 | 0.006 | COc1cc2c(c(OC)c1OC)-c1ccc(OC)c(=O)cc1[C@@H](NC(=O)Nc1ccccc1F)CC2 | 0.005 | 
0.014 | 0.01 | 0.021 | COc1cc2c(c(OC)c1OC)-c1ccc(OC)c(=O)cc1[C@@H](NC(=O)Nc1ccc(F)cc1C)CC2 | 0.065 | viability at 0.015 µM (HT-29 [14]): 73%; Activity (HT-29 [15]): 26%; Activity (HT-29 [16]): 1%; Activity (HT-29 [17]): 65%; Activity (HT-29 [18]): 68%; Activity (HT-29 [19]): 63%; Activity (HT-29 [20]): 110%; Activity (HT-29 [21]): 62%; Activity (HT-29 [22]): 90%
0.03 | 0.014 | 0.02 | COc1cc2c(c(OC)c1OC)-c1ccc(OC)c(=O)cc1[C@@H](NC(=O)Nc1c(Cl)cc(F)cc1Cl)CC2 | 0.092 | 
0.04 | 0.013 | 0.022 | COc1cc2c(c(OC)c1OC)-c1ccc(OC)c(=O)cc1[C@@H](NC(=O)Nc1c(Cl)cccc1Cl)CC2 | 0.042 | 
0.037 | 0.089 | 0.087 | COc1cc2c(c(OC)c1OC)-c1ccc(OC)c(=O)cc1[C@@H](NC(=O)NC1CCCCC1)CC2 | 0.098 | 
0.011 | 0.012 | 0.012 | COc1cc2c(c(OC)c1OC)-c1ccc(OC)c(=O)cc1[C@@H](NC(=O)Nc1ccccc1)CC2 | 0.01 | 
0.01 | 0.02 | 0.016 | COc1cc2c(c(OC)c1OC)-c1ccc(OC)c(=O)cc1[C@@H](NC(=O)Nc1cc(F)cc(F)c1)CC2 | 0.01 | 
0.008 | 0.01 | 0.007 | COc1cc2c(c(OC)c1OC)-c1ccc(OC)c(=O)cc1[C@@H](NC(=O)Nc1ccc3ccccc3c1)CC2 | 0.007 | 
2.6 | 1.8 | 1.7 | COc1cc2c(c(OC)c1OC)-c1ccc(OC)c(=O)cc1[C@@H](NC(=O)Nc1cc(C(F)(F)F)cc(C(F)(F)F)c1)CC2 | 1.5 | viability at 0.02 µM (HT-29 [23]): 96%; Activity (HT-29 [24]): 4%; Activity (HT-29 [25]): 1%
0.0043 | 0.37 | 0.008 | COc1cc2c(c(OC)c1OC)-c1ccc(OC)c(=O)cc1[C@@H](NC(=O)Nc1cccc(Cl)c1)CC2 | 0.0046 | viability at 0.005 µM (HT-29 [2]): 62%; Activity (HT-29 [3]): 37%; Activity (HT-29 [4]): 1%; Activity (HT-29 [5]): 104%; Activity (HT-29 [6]): 90%; Activity (HT-29 [7]): 95%; Activity (HT-29 [8]): 87%; Activity (HT-29 [9]): 15%; Activity (HT-29 [10]): 114%
